PMC7396963 (Journal of pharmaceutical and biomedical analysis, 2018)
Read-outs that look alike come from different tables or passages of the source.

What was measured:
[1] = Glucuronidation kinetics of NBIF in HLM; format: in vitro ADME, human
Method in brief: (§1)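 Incubation in 50 mM Tris-HCl (pH 7.4) with 4.0 mM MgCl2, 22 μg/mL alamethicin, 4.4 mM saccharolactone and 3.5 mM UDPGA. Enzyme source is recombinant UGT or pooled liver or intestinal microsomes, as the line states. Test compound 0.16–80 μM, 1 h. Ice-cold acetonitrile stop, centrifugation, UHPLC/Q-TOF-MS semi-quantification of glucuronides. Minus-UDPGA control. Triplicate. Michaelis-Menten or substrate-inhibition model chosen by Eadie-Hofstee plot; CLint = Vmax/Km.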

[2] = tested on: UDP-glucuronosyltransferase 1A1 (UGT1A1); details: inhibitory effect on UGT1A1; cited from earlier work
[3] = biological target: T1, UGT1A9 (Homo sapiens, UniProt O60656); test: Glucuronidation kinetics of NBIF by recombinant UGT1A9; format: in vitro ADME; details: for Vmax: glucuronide formation from NBIF, recombinant UGT1A9
T1 sequence (O60656 26-530): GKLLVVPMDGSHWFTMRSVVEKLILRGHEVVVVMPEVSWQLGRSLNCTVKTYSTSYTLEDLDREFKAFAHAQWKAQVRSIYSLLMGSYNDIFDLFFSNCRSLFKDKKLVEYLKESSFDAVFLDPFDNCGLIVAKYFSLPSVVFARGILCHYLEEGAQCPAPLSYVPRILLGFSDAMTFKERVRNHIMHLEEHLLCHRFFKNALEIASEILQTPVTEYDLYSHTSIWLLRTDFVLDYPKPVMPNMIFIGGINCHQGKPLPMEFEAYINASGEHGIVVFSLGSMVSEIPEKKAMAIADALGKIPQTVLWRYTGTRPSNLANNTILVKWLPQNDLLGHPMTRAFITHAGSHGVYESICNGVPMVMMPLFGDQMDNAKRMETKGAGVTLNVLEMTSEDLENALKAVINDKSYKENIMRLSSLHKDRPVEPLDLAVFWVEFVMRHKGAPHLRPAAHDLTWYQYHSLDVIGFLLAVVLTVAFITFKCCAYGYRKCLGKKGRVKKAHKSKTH
Method in brief: as §1

[4] = biological target: human monoamine oxidase-B; details: cited from earlier work
[5] = inhibitory effect on HLM; cited from earlier work
[6] = Species difference analysis of NBIF metabolism; format: in vitro ADME; details: CLint, HLM versus animal liver microsomes
Method in brief: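 CLint values (Vmax/Km from model fits) for oxidation and glucuronidation come from pooled human liver microsomes and from monkey, rat, mouse, dog and rabbit liver microsomes. Each was incubated with test compound at 0.16–80 μM, using NADPH-supplemented oxidation or UDPGA/alamethicin glucuronidation conditions. Metabolites were measured by UHPLC/Q-TOF-MS in triplicate.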

[7] = tested on: platelet aggregation; details: inhibition of platelet aggregation; cited from earlier work
[8] = biological target: human monoamine oxidase-A; details: cited from earlier work
[9] = biological target: α-glucosidase; details: α-glucosidase inhibitory activities; cited from earlier work
[10] = biological target: human carboxylesterase 2; details: cited from earlier work
[11] = glucuronidation; cited from earlier work
[12] = glucuronidation; cited from earlier work; remark: listed apart in the source
[13] = biological target: T2, UGT1A7 (Homo sapiens, UniProt Q9HAW7); test: Glucuronidation kinetics of NBIF by recombinant UGT1A7; format: in vitro ADME; details: glucuronide formation from NBIF
T2 sequence (Q9HAW7 26-530): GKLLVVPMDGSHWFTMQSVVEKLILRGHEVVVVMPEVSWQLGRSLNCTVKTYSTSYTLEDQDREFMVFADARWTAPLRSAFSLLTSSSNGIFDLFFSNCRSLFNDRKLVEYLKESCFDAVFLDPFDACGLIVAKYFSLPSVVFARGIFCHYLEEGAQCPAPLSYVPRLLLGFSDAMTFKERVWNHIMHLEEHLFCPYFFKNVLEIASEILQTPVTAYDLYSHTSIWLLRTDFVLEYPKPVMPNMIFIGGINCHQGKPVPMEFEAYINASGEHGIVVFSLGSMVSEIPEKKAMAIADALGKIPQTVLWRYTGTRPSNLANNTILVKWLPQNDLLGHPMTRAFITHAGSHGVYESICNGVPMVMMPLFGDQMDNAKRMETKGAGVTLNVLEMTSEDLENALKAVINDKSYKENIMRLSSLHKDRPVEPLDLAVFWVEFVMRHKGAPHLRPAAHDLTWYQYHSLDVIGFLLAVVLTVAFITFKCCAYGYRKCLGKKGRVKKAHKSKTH
Method in brief: as §1

[14] = Glucuronidation kinetics of NBIF in HIM; format: in vitro ADME, human; details: glucuronide formation from NBIF, UDPGA-supplemented HIM
Method in brief: as §1

[15] = Glucuronidation kinetics of NBIF in RaLM; format: in vitro ADME, rabbits; details: glucuronide formation from NBIF, UDPGA-supplemented RaLM
Method in brief: as §1

[16] = biological target: T3, UGT1A1 (Homo sapiens, UniProt P22309); test: Glucuronidation kinetics of NBIF by recombinant UGT1A1; format: in vitro ADME; details: glucuronide formation from NBIF
T3 sequence (P22309 26-533): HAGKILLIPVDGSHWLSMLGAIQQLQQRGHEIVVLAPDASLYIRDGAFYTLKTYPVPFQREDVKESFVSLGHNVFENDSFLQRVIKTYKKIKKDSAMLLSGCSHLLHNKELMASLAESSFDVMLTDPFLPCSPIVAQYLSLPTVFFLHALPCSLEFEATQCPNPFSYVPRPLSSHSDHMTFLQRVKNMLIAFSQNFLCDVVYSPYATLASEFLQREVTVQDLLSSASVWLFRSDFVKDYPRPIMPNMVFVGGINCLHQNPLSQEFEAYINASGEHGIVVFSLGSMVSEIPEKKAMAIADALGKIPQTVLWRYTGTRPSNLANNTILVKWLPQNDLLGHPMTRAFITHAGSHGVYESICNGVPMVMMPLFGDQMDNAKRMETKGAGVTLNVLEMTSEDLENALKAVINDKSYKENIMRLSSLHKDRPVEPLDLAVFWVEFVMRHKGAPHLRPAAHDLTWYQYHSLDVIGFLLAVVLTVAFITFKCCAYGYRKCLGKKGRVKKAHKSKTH
Method in brief: as §1

[17] = biological target: T4, UGT1A8 (Homo sapiens, UniProt Q9HAW9); test: Glucuronidation kinetics of NBIF by recombinant UGT1A8; format: in vitro ADME; details: glucuronide formation from NBIF
T4 sequence (Q9HAW9 26-530): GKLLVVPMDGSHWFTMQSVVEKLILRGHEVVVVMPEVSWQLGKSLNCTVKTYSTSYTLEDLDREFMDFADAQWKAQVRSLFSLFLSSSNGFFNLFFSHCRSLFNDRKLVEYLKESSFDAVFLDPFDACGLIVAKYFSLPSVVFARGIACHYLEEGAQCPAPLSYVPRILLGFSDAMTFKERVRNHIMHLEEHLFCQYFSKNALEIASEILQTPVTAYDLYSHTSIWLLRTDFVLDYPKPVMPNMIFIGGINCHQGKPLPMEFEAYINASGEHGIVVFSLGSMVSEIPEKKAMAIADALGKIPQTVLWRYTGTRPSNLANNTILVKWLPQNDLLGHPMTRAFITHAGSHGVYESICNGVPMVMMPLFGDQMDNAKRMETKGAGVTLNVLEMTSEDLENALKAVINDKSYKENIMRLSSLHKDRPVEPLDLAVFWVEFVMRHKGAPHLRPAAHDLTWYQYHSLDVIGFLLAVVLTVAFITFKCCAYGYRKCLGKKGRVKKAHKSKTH
Method in brief: as §1

[18] = Glucuronidation kinetics of NBIF in DLM; format: in vitro ADME, dogs; details: glucuronide formation from NBIF, UDPGA-supplemented DLM
Method in brief: as §1

[19] = Glucuronidation kinetics of NBIF in MLM; format: in vitro ADME, mice; details: glucuronide formation from NBIF, UDPGA-supplemented MLM
Method in brief: as §1

[20] = Glucuronidation kinetics of NBIF in MkLM; format: in vitro ADME, monkeys; details: glucuronide formation from NBIF, UDPGA-supplemented MkLM
Method in brief: as §1

[21] = Glucuronidation kinetics of NBIF in RLM; format: in vitro ADME, rats; details: glucuronide formation from NBIF, UDPGA-supplemented RLM
Method in brief: as §1

[22] = glucuronide formation from NBIF, UDPGA-supplemented HLM

Row | Compound | Ki [13] [µM] | Vmax [13] [pmol/min/mg] | Vmax [1, 22] [pmol/min/mg] | Vmax [14] [pmol/min/mg] | Vmax [15] [pmol/min/mg] | Vmax [3] [pmol/min/mg] | Ki [16] [µM] | Vmax [16] [pmol/min/mg] | Vmax [17] [pmol/min/mg] | Vmax [18] [pmol/min/mg] | Ki [19] [µM] | Vmax [19] [pmol/min/mg] | Vmax [20] [pmol/min/mg] | Ki [21] [µM] | Vmax [21] [pmol/min/mg] | also measured
1 | CC(C)=CCc1cc(-c2coc3cc(O)ccc3c2=O)ccc1O [NBIF, Neobavaisoflavone] | – | – | – | – | – | – | – | – | – | – | – | – | – | – | – | microsomal CLint ([1]; human, human liver microsomes (HLM) and HIM, pH 7.4): 60 to 949 µL/min/mg; IC50 [2]: 2.42 µM; microsomal CLint ([3]; human, recombinant UGT1A9, pH 7.4): 1070 µL/min/mg; IC50 [4]: 77.3 µM; IC50 [5]: 2.25 µM; species differences in glucuronidation [6]: approximately 2.3 fold; species differences in the phase I metabolism [6]: approximately 16.1 fold; IC50 [7]: 2.5 µM; IC50 [8]: 66.5 µM; IC50 [9]: 27.7 µM; IC50 [10]: 6.39 µM
2 | COc1ccc(-c2oc3c(CC=C(C)C)c(O)cc(O)c3c(=O)c2O)cc1 [icaritin] | – | – | – | – | – | – | – | – | – | – | – | – | – | – | – | CLint values [11]: more than 270 μL/min/mg
3 | COc1ccc(-c2oc3c(CCC(C)(C)O)c(O)cc(O)c3c(=O)c2O)cc1 [wushanicaritin] | – | – | – | – | – | – | – | – | – | – | – | – | – | – | – | CLint values [12]: > 160 µL/min/mg
4 | CC(C)=CCc1cc(-c2coc3cc(O)ccc3c2=O)ccc1O[C@@H]1O[C@H](C(=O)O)[C@@H](O)[C@H](O)[C@H]1O [G2, NBIF-4′-O-glucuronide] | 154.5 ± 44.85 | 135.3 ± 4.36 | 919.1 ± 20.23 | 8655.0 ± 1021.0 | 3411.0 ± 155.5 | 805.9 ± 17.46 | 401.2 ± 135.7 | 48.33 ± 1.59 | 147.0 ± 6.84 | 3363.0 ± 85.47 | 31.68 ± 9.16 | 3878.0 ± 563.1 | 7072.0 ± 228.4 | 9.09 ± 1.82 | 826.6 ± 99.48 | Ki [14]: 33.32 ± 7.95 µM
5 | CC(C)=CCc1cc(-c2coc3cc(O[C@@H]4O[C@H](C(=O)O)[C@@H](O)[C@H](O)[C@H]4O)ccc3c2=O)ccc1O [G1, NBIF-7-O-glucuronide] | 61.82 ± 13.5 | 11.93 ± 0.55 | 1788.0 ± 203.6 | 409.3 ± 18.9 | 3006.0 ± 103.8 | 70.01 ± 1.37 | 291.1 ± 100.1 | 912.4 ± 49.36 | 419.1 ± 18.69 | 1807.0 ± 48.14 | 38.19 ± 10.18 | 3589.0 ± 432.9 | 4129.0 ± 182.8 | 24.73 ± 4.75 | 2490.0 ± 249.5 | Ki [1, 22]: 48.45 ± 13.86 µM
